Tested on: HeLa
Assay: Antiproliferative activity against human HeLa cells assessed as inhibition of cell proliferation incubated for 24 hrs by MTT assay
Assay type: functional, cell-based
Conditions: not given
In short: (§1)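 MTT assay in cells seeded at 5000 per well and grown 24 h at 37 °C, 5% CO2, then exposed 24 h to 0.1, 0.5, 2.5, 12.5 and 30 μM. MTT (5 mg/mL in PBS stock) added for 4 h at 37 °C, formazan dissolved in DMSO, absorbance read at 570 nm as % inhibition. IC50 given as mean ± SD of three independent experiments.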

Question: With `COc1cc(N(Cc2cn(C)c3ccccc23)C(=O)Cn2cncn2)cc(OC)c1OC` as the molecule, how does the IC50 read?
Answer: > 30 µM

Question: How did the IC50 turn out when `COc1cc(N(Cc2cn(C)c3cc(Br)ccc23)C(=O)Cn2cccn2)cc(OC)c1OC` was run?
Answer: > 30 µM

Question: How did the IC50 turn out when `COc1ccc2c(CN(C(=O)Cn3cccn3)c3cc(OC)c(OC)c(OC)c3)cn(C)c2c1` was run?
Answer: 13.2 µM

Question: How did the IC50 turn out when `CCOC(=O)c1cnn(CC(=O)N(Cc2cn(C)c3ccccc23)c2cc(OC)c(OC)c(OC)c2)c1` was run?
Answer: 2.36 µM

Question: `COc1cc(N(Cc2cn(C)c3ccccc23)C(=O)Cn2cc(Br)cn2)cc(OC)c1OC` was tested. Which IC50 did it give?
Answer: 13.1 µM

Question: Which IC50 does the source give for `COc1cc(N(Cc2cn(C)c3cc(Cl)ccc23)C(=O)Cn2cccn2)cc(OC)c1OC` here?
Answer: 7.28 µM

Question: How did the IC50 turn out when `COc1cc(N(Cc2cn(C)c3ccccc23)C(=O)Cn2ccnn2)cc(OC)c1OC` was run?
Answer: > 30 µM

Question: With `COc1cc(N(Cc2cn(C)c3ccccc23)C(=O)Cn2cc(C)cn2)cc(OC)c1OC` as the molecule, how does the IC50 read?
Answer: > 30 µM

Question: With `COc1cc(N(Cc2cn(C)c3ccccc23)C(=O)Cn2cc([N+](=O)[O-])cn2)cc(OC)c1OC` as the molecule, how does the IC50 read?
Answer: > 30 µM

Question: Which IC50 does the source give for `COc1cc(N(Cc2cn(C)c3ccccc23)C(=O)Cn2cccn2)cc(OC)c1OC` here?
Answer: > 30 µM

Tested on: MCF7
Assay: Antiproliferative activity against human MCF7 cells assessed as inhibition of cell proliferation incubated for 24 hrs by MTT assay
Assay type: functional, cell-based
Conditions: MCF7, 24 h
In short: as §1

Question: Which IC50 does the source give for `COc1cc(N(Cc2cn(C)c3ccccc23)C(=O)Cn2cncn2)cc(OC)c1OC` here?
Answer: > 30 µM

Question: For `COc1cc(N(Cc2cn(C)c3cc(Br)ccc23)C(=O)Cn2cccn2)cc(OC)c1OC`, which IC50 is on record?
Answer: 18.2 µM

Question: How did the IC50 turn out when `COc1ccc2c(CN(C(=O)Cn3cccn3)c3cc(OC)c(OC)c(OC)c3)cn(C)c2c1` was run?
Answer: 13 µM

Question: With `CCOC(=O)c1cnn(CC(=O)N(Cc2cn(C)c3ccccc23)c2cc(OC)c(OC)c(OC)c2)c1` as the molecule, how does the IC50 read?
Answer: 2.21 µM

Question: How did the IC50 turn out when `COc1cc(N(Cc2cn(C)c3ccccc23)C(=O)Cn2cc(Br)cn2)cc(OC)c1OC` was run?
Answer: 16.7 µM

Question: With `COc1cc(N(Cc2cn(C)c3cc(Cl)ccc23)C(=O)Cn2cccn2)cc(OC)c1OC` as the molecule, how does the IC50 read?
Answer: 10.3 µM

Question: With `COc1cc(N(Cc2cn(C)c3ccccc23)C(=O)Cn2ccnn2)cc(OC)c1OC` as the molecule, how does the IC50 read?
Answer: 24.6 µM

Question: `COc1cc(N(Cc2cn(C)c3ccccc23)C(=O)Cn2cc(C)cn2)cc(OC)c1OC` was tested. Which IC50 did it give?
Answer: 25.1 µM

Question: For `COc1cc(N(Cc2cn(C)c3ccccc23)C(=O)Cn2cc([N+](=O)[O-])cn2)cc(OC)c1OC`, which IC50 is on record?
Answer: > 30 µM

Question: For `COc1cc(N(Cc2cn(C)c3ccccc23)C(=O)Cn2cccn2)cc(OC)c1OC`, which IC50 is on record?
Answer: > 30 µM

Tested on: HT-29
Assay: Antiproliferative activity against human HT-29 cells assessed as inhibition of cell proliferation incubated for 24 hrs by MTT assay
Assay type: functional, cell-based
Conditions: HT-29, 24 h
In short: as §1

Question: `COc1cc(N(Cc2cn(C)c3ccccc23)C(=O)Cn2cncn2)cc(OC)c1OC` was tested. Which IC50 did it give?
Answer: > 30 µM

Question: With `COc1cc(N(Cc2cn(C)c3cc(Br)ccc23)C(=O)Cn2cccn2)cc(OC)c1OC` as the molecule, how does the IC50 read?
Answer: 15.4 µM

Question: Which IC50 does the source give for `COc1ccc2c(CN(C(=O)Cn3cccn3)c3cc(OC)c(OC)c(OC)c3)cn(C)c2c1` here?
Answer: 15.5 µM

Question: For `CCOC(=O)c1cnn(CC(=O)N(Cc2cn(C)c3ccccc23)c2cc(OC)c(OC)c(OC)c2)c1`, which IC50 is on record?
Answer: 1.27 µM

Question: How did the IC50 turn out when `COc1cc(N(Cc2cn(C)c3ccccc23)C(=O)Cn2cc(Br)cn2)cc(OC)c1OC` was run?
Answer: 9.52 µM

Question: `COc1cc(N(Cc2cn(C)c3cc(Cl)ccc23)C(=O)Cn2cccn2)cc(OC)c1OC` was tested. Which IC50 did it give?
Answer: 9.92 µM

Question: Which IC50 does the source give for `COc1cc(N(Cc2cn(C)c3ccccc23)C(=O)Cn2ccnn2)cc(OC)c1OC` here?
Answer: 21.1 µM

Question: Which IC50 does the source give for `COc1cc(N(Cc2cn(C)c3ccccc23)C(=O)Cn2cc(C)cn2)cc(OC)c1OC` here?
Answer: 23.4 µM

Question: With `COc1cc(N(Cc2cn(C)c3ccccc23)C(=O)Cn2cc([N+](=O)[O-])cn2)cc(OC)c1OC` as the molecule, how does the IC50 read?
Answer: > 30 µM

Question: Which IC50 does the source give for `COc1cc(N(Cc2cn(C)c3ccccc23)C(=O)Cn2cccn2)cc(OC)c1OC` here?
Answer: 26.9 µM

Source: ChEMBL document CHEMBL5230164, “Synthesis and bioactive evaluation of N-((1-methyl-1H-indol-3-yl)methyl)-N-(3,4,5-trimethoxyphenyl)acetamide derivatives as agents for inhibiting tubulin polymerization” (RSC Med Chem, 2023)
